The sample as a whole holds a higher share of hits than the screen did.
iPSC survival up: enhancers of human iPSC single-cell survival. hiPSC single-cell survival, ATPlite luminescence; 100% = ROCK inhibitor wells, 0% = DMSO. survival enhancement, % at 20 µM. hit rate 0.044% among 360,000. AID 602274; in the data active = survival enhancement above about 18%;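 also: cells exposed to compounds for 16 hours before the ATP read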
UPR CHOP act: apoptotic UPR (CHOP) activation; CHO-CHOP luciferase reporter, luminescence; percent of tunicamycin response over DMSO baseline; activation, % at 10 µM; hit rate 0.34% among 330,000; AID 449763;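 active = at 10 µM dose, activation of 40% or more, normalized to positive control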;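 also: 100% = tunicamycin at 10 µg/mL and 0% = DMSO alone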
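Evaluation: % reporter activation, DMSO baseline versus tunicamycin full activation; System: CHO-CHOP luciferase reporter cell line; Input: 500 cells/well; Incubation: 6 h compound treatment, 37 °C; Measured by: Steady-Glo luciferase luminescence; Dosing: one dose, 10 µM in 0.5% DMSO; Buffer or medium: F12 medium, 10% FBS; Benchmarks: positive tunicamycin 10 µg/mL, negative DMSO alone.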
CHOP inhibitor: blocks CHOP induction under ER stress | inhibition, % at 10 µM | CHO-K1 CHOP-promoter luciferase, tunicamycin-induced, 15-18 h | hit rate 3.8% among 220,000;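 active = compounds that reduced the stress-induced luciferase reporter signal by more than about 70% of percent inhibition, limit read from the data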;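 also: 0% = tunicamycin plus vehicle and 100% = wells without tunicamycin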
UPR XBP1 act: activators of adaptive arm of unfolded protein response (XBP1). CHO-XBP1 luciferase reporter, IRE1-XBP1 UPR activation, luminescence; percent of tunicamycin response, DMSO as zero. activation, % at 20 µM. hit rate 0.33% among 330,000;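 active = versus positive control, 20 µM dose yields 30% or more activation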;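 also: 100% = tunicamycin at 10 µg/mL and 0% = DMSO only wells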
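Material – CHO cell line with stable XBP1 luciferase reporter · Buffer or medium – F12 plus 10% FBS · Compound – single point, 20 µM final compound, 1% DMSO · Schedule – 16-18 h cell attachment at 37 °C, then 6 h compound exposure · Signal – Steady-Glo luminescence read · Benchmarks – high control tunicamycin 10 µg/mL final, low control DMSO vehicle only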
H9c2 protect: modulators protecting cardiomyocytes from myocardial damage | protection from H2O2 cell death, % at 20 µM | H9c2 cardiomyocytes, H2O2 injury protection, ATPLite, 2 h | hit rate 0.63% among 360,000;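 active = compounds giving at least 50% protection of heart cells from peroxide-induced death in the single-dose screen, raw or plate-pattern-corrected value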;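 also: 0% = DMSO wells with peroxide and 100% = DMSO wells without peroxide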
* = called active by the depositor; . = not tested or not shown; ! = a repeat was not active.

SMILES	iPSC survival up	UPR CHOP act	CHOP inhibitor	UPR XBP1 act	H9c2 protect
CCC(CC)C(=O)N(C)c1c(C)nc2c(OCc3cccc(OC)c3)cccn12	3.4	.	.	.	-1.8
N=C(N)SCc1cn(-c2ccccc2)nc1-c1ccc(Br)cc1	-0.6	.	106.2*	.	-23.0
CCCn1nc(C(=O)Nc2cc(OCC)c(N3CCOCC3)cc2OCC)c2ccccc2c1=O	0.4	.	.	.	56.3*
O=c1c2c([N+](=O)[O-])cc([N+](=O)[O-])cc2sn1Cc1ccccc1	0.2	7.7	.	-5.4	-18.6
CSc1nc(-c2ccc(Cl)cc2)nn1S(=O)(=O)c1ccc(Cl)cc1	2.2	5.8	72.0*	0.5	-6.6
O=C(NC(=S)Nc1nc(-c2ccccc2)cs1)c1cccs1	2.3	2.8	74.3*	0.4	-8.9
CCCCn1c(=O)[nH]c(=O)c2c1nc(CN(C)Cc1cccc(OC)c1OC)n2CCC	0.3	.	.	.	25.7
NC(=O)c1ccsc1NC(=O)COC(=O)c1ccccc1NCc1ccco1	-1.8	0.9	95.6*	1.7	-5.5
CCOC(=O)c1ccc(NC(=O)c2nc[nH]c2C(=O)N[C@@H](CC(C)C)C(=O)OC(C)(C)C)cc1	-1.0	2.1	24.8	2.3	11.1
CNC[C@@H]1OCc2ccccc2-c2c(n(C)c3ccccc23)C(=O)N([C@H](C)CO)C[C@@H]1C	2.9	.	.	.	-1.0
CN(C)c1ccnc2c[cH-]cc12.[Fe].c1ccc(-[c-]2[c-](-c3ccccc3)[c-](-c3ccccc3)[c-](-c3ccccc3)[c-]2-c2ccccc2)cc1 (stereo not given)	-3.3	10.6	87.5*!	2.7	-22.5
C[C@H]1CN([C@@H](C)CO)C(=O)c2cc(Br)cnc2O[C@@H]1CN(C)C(=O)Nc1ccc(C(F)(F)F)cc1	0.9	.	.	.	9.5
CS(=O)(=O)Nc1ccc2c3c(cccc13)CC2	19.9*	0.9	.	0.0	10.2
COCCCN=C1NN=C(c2cc(C)n(-c3ccccc3F)c2C)CS1	-2.9	-4.9	44.0	-3.5	-26.8
COc1cccc(C(=O)Nc2c(C(N)=O)oc3ccccc23)c1	2.7	-1.1	26.5	4.5	111.2*
CCOC(=O)c1sc(/N=C/c2ccc(O)cc2O)cc1C	0.0	10.5	94.4*	4.7	1.6
CCOC(=O)C1CCN(c2nc3cc(OC)ccc3cc2C#N)CC1	-0.3	-1.9	-4.3	-0.4	-2.4
COc1ccccc1-c1ccc(/C=C2\C=CC(=O)O2)o1	0.9	22.0	-6.6	3.0	5.3
CC(=O)Nc1sc(C)c(C)c1C(=O)OC(C)C	-0.1	0.5	5.0	-0.9	-3.9
Cc1nnc(SCCn2c(N3CCC(Cc4ccccc4)CC3)nc3c2c(=O)[nH]c(=O)n3C)s1	.	1.1	13.3	-0.5	.
COC(=O)[C@]12CCCCC=C1N(Cc1cccc3ccccc13)C(=O)[C@H](CC(=O)NCc1cccs1)C2	0.1	.	.	.	.
O=C(CC1CC2CCC1C2)Nc1nc(-c2ccccn2)cs1 (stereo not given)	8.7	5.7	-140.4	1.1	53.3*
Cc1cn([C@H]2C[C@H](O)[C@@H](/C=C/C(=O)N3CCN(Cc4ccc(F)cc4)CC3)O2)c(=O)[nH]c1=O	1.9	.	.	.	-0.7
CCOc1ccc(N(CC(=O)Nc2ccc(F)c(F)c2)S(=O)(=O)c2c(C)noc2C)cc1	7.6	1.1	89.7*	-2.2	-2.8
O=C(CCNS(=O)(=O)c1cccc2nonc12)NCCc1ccc(Cl)cc1	-2.7	-1.2	75.9*	0.7	0.5
SMILES	iPSC survival up	UPR CHOP act	CHOP inhibitor	UPR XBP1 act	H9c2 protect
O=C(CSc1ncc(-c2ccccc2)n1CC1CCCO1)N1CCCCC1 (stereo not given)	3.1	1.4	-0.1	-0.6	-3.9
COc1ccc2[nH]c3c(=O)n(N)c(=O)[nH]c3c2c1	-0.3	0.1	.	-5.0	9.6
CN(C)c1ccc(N/C(N)=N/c2nc(C(F)(F)F)cc(C(F)(F)F)n2)cc1	0.0	-0.5	85.4*	-1.2	-15.2
COC(=O)c1ccccc1NC(=O)c1ccc2nccnc2c1	-0.9	0.3	2.6	0.6	64.2*
O=C(Nc1ccc(Cl)cc1)OCc1cn(-c2ccc(Cl)cc2)nn1	-1.7	0.4	73.3*	2.3	-14.7
COCCN1C(=O)C(=O)/C(=C(/O)c2ccc(S(=O)(=O)N3CCOCC3)cc2)C1c1cccc(OC)c1 (stereo not given)	-0.5	1.7	.	-2.6	-1.6
O=C1c2ccccc2-c2n[nH]c(=O)c3ccc(N4CCCCC4)c1c23	-0.2	-0.5	78.7*	7.9	32.6
CC1(C(=O)NS(=O)(=O)c2cccc(C#N)c2)CCN1C(=O)Cc1cc(F)ccc1F (stereo not given)	7.7	.	.	.	11.2
COc1cccc(COC(=O)CSCC(=O)Nc2ccc(C)cc2)c1OC	3.8	.	.	.	-1.6
O=C(Nc1nc(-c2ccccn2)cs1)C1CC1	-0.7	4.7	15.5	1.7	24.1
CO/N=C/NC(=O)NOCc1ncc(C(F)(F)F)cc1Cl	13.7	-3.4	11.8	-3.4	-2.6
CC(=O)n1cc(/C=N/NC(=O)c2sc(C)nc2C)c2ccccc21	-3.6	2.8	-4.0	5.3	56.5*
CC(=O)Oc1ccc2c(C)cc(=O)oc2c1	-2.3	3.0	15.3	-1.1	60.8*
O=C(Nc1ccncc1)c1ccccc1F	24.2*	-2.9	-4.1	-3.4	-3.8
N/C(=N\c1nc2ccccc2o1)NC(=O)c1ccccc1	7.2	4.9	85.1*	0.1	-1.4
Cn1c2c(c(=O)n(C)c1=O)C(C(F)(F)F)(C(F)(F)F)N=C(c1ccc(Cl)cc1)N2	1.4	15.1	76.9*	7.5	-16.7
O=C(Nc1cccc2cccnc12)c1ccc(Br)o1	1.4	0.9	77.4*	1.0	6.9
O=C(CC1S/C(=N/N=C/c2cccs2)NC1=O)Nc1ccc(Cl)cc1 (stereo not given)	1.6	-0.2	93.8*	9.5	-7.4
N#Cc1ncc(Cc2ccccc2)nc1C#N	0.0	60.0*	.	1.7	10.0
CC(C)CNC(=O)CSc1nnc(-c2ccccn2)n1Cc1ccccc1	-1.1	-3.3	71.3*	-1.7	11.3
O=C(NCCN1CCOCC1)C(=O)NCC1OCCN1S(=O)(=O)c1ccc(Cl)cc1 (stereo not given)	-0.2	.	.	.	0.3
Brc1ccc(NCc2cccc3ccccc23)nc1	5.1	-1.7	86.6*	4.8	-3.9
CN(C)c1ncc(S(=O)(=O)c2ccc(Cl)cc2)c(-c2ccccc2)n1	-1.9	0.1	21.2	-0.7	-10.5
O=C(COc1ccccc1)Nc1cccc2nsnc12	1.6	-0.2	76.4*	0.2	7.9
COc1ccc(/C=C/C(=O)c2ccc(O)cc2)cc1COc1ccc(F)cc1	-1.7	2.8	85.0*	0.0	0.2
O=C(NCCCn1ccnc1)c1sc2cc([N+](=O)[O-])ccc2c1Cl	3.7	.	.	.	-8.5
Cc1c(Cl)sn(-c2ccc(Cl)cc2)c1=O	-3.5	-0.6	95.1*	-9.8	-23.5

Source: PubChem BioAssay (several laboratories)
